ChEMBL document CHEMBL1687778, “Genetic determinants involved in the susceptibility of Pseudomonas aeruginosa to beta-lactam antibiotics” (2010)
Values after ≈ are worked out from the molar mass of the structure shown.

What was measured:
Pseudomonas aeruginosa [1] = experiment: Antimicrobial activity against Pseudomonas aeruginosa PA14 PA3721 harboring nalC mutant gene by Etest method; type: functional
Method in brief: (§1)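 Etest MIC. Overnight LB cultures at 37°C were diluted in sterile 0.85% NaCl to about 1 × 10^7 CFU/ml. 100 µl was spread on Mueller-Hinton agar, one strip was placed per plate, and plates were incubated at 37°C for 18 h. Equal cell numbers were seeded per plate, and results were verified in triplicate. PA14 wild type was included in each set as a susceptibility control.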

Pseudomonas aeruginosa [2] = experiment: Antimicrobial activity against Pseudomonas aeruginosa PA14 PA0770 harboring rnc mutant gene by Etest method; type: functional
Method in brief: (§2)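 Overnight LB cultures (37°C) diluted in sterile 0.85% NaCl to about 1 × 10^7 CFU/ml. 100 µl spread on Mueller-Hinton agar, one Etest strip per plate, 18 h at 37°C. Ceftazidime, imipenem and meropenem tested. Wild-type PA14 plate included in each set. Each mutant verified in triplicate.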

Pseudomonas aeruginosa [3] = experiment: Antimicrobial activity against Pseudomonas aeruginosa PA14 PA3589 harboring mutation in acetyl-coenzyme A (CoA) acetyltransferase (thiolase) by Etest method; type: functional; method in brief: as §1
Pseudomonas aeruginosa [4] = experiment: Antimicrobial activity against Pseudomonas aeruginosa PA14 PA4069 harboring mutation in putative dTDP-4-rhamnose reductase-related protein by Etest method; type: functional; method in brief: as §1
Pseudomonas aeruginosa [5] = experiment: Antimicrobial activity against Pseudomonas aeruginosa PA14 PA2615 harboring ftsK mutant gene by Etest method; type: functional; method in brief: as §2
Pseudomonas aeruginosa [6] = experiment: Antimicrobial activity against Pseudomonas aeruginosa PA14 PA1483 harboring cycH mutant gene by Etest method; type: functional; method in brief: as §2
Pseudomonas aeruginosa [7] = experiment: Antimicrobial activity against Pseudomonas aeruginosa PA14 PA3667 harboring mutation in putative cysteine sulfinate desulfinase by Etest method; type: functional; method in brief: as §1
Pseudomonas aeruginosa [8] = experiment: Antimicrobial activity against Pseudomonas aeruginosa harboring pBBR1MCS-3 expressing mucD mutant gene by Etest method
Pseudomonas aeruginosa [9] = experiment: Antimicrobial activity against Pseudomonas aeruginosa PA14 PA14_23430 harboring mutation in putative heparinase by Etest method; type: functional; method in brief: as §2
Pseudomonas aeruginosa [10] = experiment: Antimicrobial activity against Pseudomonas aeruginosa harboring pBBR-algU complemented gene by Etest method
Pseudomonas aeruginosa [11] = experiment: Antimicrobial activity against Pseudomonas aeruginosa PA14 PA14_23420 harboring mutation in putative zinc-binding dehydrogenase by Etest method; type: functional; method in brief: as §2
Pseudomonas aeruginosa [12] = experiment: Antimicrobial activity against Pseudomonas aeruginosa PA14 PA2797 harboring mutation in putative anti-anti-sigma factor by Etest method; type: functional; method in brief: as §2
Pseudomonas aeruginosa [13] = experiment: Antimicrobial activity against Pseudomonas aeruginosa PA14 PA1195 harboring mutation in putative dimethylarginine dimethylaminohydrolase by Etest method; type: functional; method in brief: as §2
Pseudomonas aeruginosa [14] = experiment: Antimicrobial activity against Pseudomonas aeruginosa PA14 PA4393 harboring mutation in putative permease by Etest method; type: functional; method in brief: as §1
Pseudomonas aeruginosa [15] = experiment: Antimicrobial activity against Pseudomonas aeruginosa PA14 PA3262 harboring fklB mutant gene by Etest method; type: functional; method in brief: as §1
Pseudomonas aeruginosa [16] = experiment: Antimicrobial activity against Pseudomonas aeruginosa PA14 PA0420 harboring bioA mutant gene by Etest method; type: functional; method in brief: as §2
Pseudomonas aeruginosa [17] = experiment: Antimicrobial activity against Pseudomonas aeruginosa PA14 PA4269 harboring rpoC mutant gene by Etest method; type: functional; method in brief: as §1
Pseudomonas aeruginosa [18] = experiment: Antimicrobial activity against Pseudomonas aeruginosa harboring algU mutant gene by Etest method; type: functional; method in brief: as §1
Pseudomonas aeruginosa [19] = experiment: Antimicrobial activity against Pseudomonas aeruginosa PA14 PA4088 harboring mutation in putative aminotransferase by Etest method; type: functional; method in brief: as §1
Pseudomonas aeruginosa [20] = experiment: Antimicrobial activity against Pseudomonas aeruginosa PA14 PA0667 harboring mutation in putative metallopeptidase by Etest method; type: functional; method in brief: as §2
Pseudomonas aeruginosa [21] = experiment: Antimicrobial activity against Pseudomonas aeruginosa PA14 PA5174 harboring mutation in putative beta-ketoacyl synthase by Etest method; type: functional; method in brief: as §1
Pseudomonas aeruginosa [22] = experiment: Antimicrobial activity against Pseudomonas aeruginosa PA14 PA5443 harboring uvrD mutant gene by Etest method; type: functional; method in brief: as §1
Pseudomonas aeruginosa [23] = experiment: Antimicrobial activity against Pseudomonas aeruginosa PA14 PA3247 harboring mutation in putative aspartyl aminopeptidase by Etest method; type: functional; method in brief: as §2
Pseudomonas aeruginosa [24] = experiment: Antimicrobial activity against Pseudomonas aeruginosa PA14 PA1348 harboring mutation in conserved hypothetical protein by Etest method; type: functional; method in brief: as §2
Pseudomonas aeruginosa [25] = experiment: Antimicrobial activity against Pseudomonas aeruginosa PA14 PA5003 harboring mutation in conserved hypothetical protein by Etest method; type: functional; method in brief: as §1
Pseudomonas aeruginosa [26] = experiment: Antimicrobial activity against Pseudomonas aeruginosa PA14 PA4745 harboring nusA mutant gene by Etest method; type: functional; method in brief: as §1
Pseudomonas aeruginosa [27] = experiment: Antimicrobial activity against Pseudomonas aeruginosa PA14 PA0807 harboring ampDh3 mutant gene by Etest method; type: functional; method in brief: as §2
Pseudomonas aeruginosa [28] = experiment: Antimicrobial activity against Pseudomonas aeruginosa PA14 PA3145 harboring wbpL mutant gene by Etest method; type: functional; method in brief: as §2
Pseudomonas aeruginosa [29] = experiment: Antimicrobial activity against Pseudomonas aeruginosa PA14 PA14_15600 harboring mutation in conserved hypothetical protein by Etest method; type: functional; method in brief: as §2
Pseudomonas aeruginosa [30] = experiment: Antimicrobial activity against Pseudomonas aeruginosa PA14 PA14_59780 harboring rcsC mutant gene by Etest method; type: functional; method in brief: as §2
Pseudomonas aeruginosa [31] = experiment: Antimicrobial activity against Pseudomonas aeruginosa PA14 PA0479 harboring mutation in putative transcriptional regulator, LysR family by Etest method; type: functional; method in brief: as §2
Pseudomonas aeruginosa [32] = experiment: Antimicrobial activity against Pseudomonas aeruginosa PA14 PA14_06490 harboring mutation in hypothetical protein by Etest method; type: functional; method in brief: as §2
Pseudomonas aeruginosa [33] = experiment: Antimicrobial activity against Pseudomonas aeruginosa PA14 PA3050 harboring pyrD mutant gene by Etest method; type: functional; method in brief: as §2
Pseudomonas aeruginosa [34] = experiment: Antimicrobial activity against Pseudomonas aeruginosa PA14 PA4109 harboring ampR mutant gene by Etest method; type: functional; method in brief: as §1

SMILES	MIC (Pseudomonas aeruginosa [1]) [µg/mL]	MIC (Pseudomonas aeruginosa [2]) [µg/mL]	MIC (Pseudomonas aeruginosa [3]) [µg/mL]	MIC (Pseudomonas aeruginosa [4]) [µg/mL]	MIC (Pseudomonas aeruginosa [5]) [µg/mL]	MIC (Pseudomonas aeruginosa [6]) [µg/mL]	MIC (Pseudomonas aeruginosa [7]) [µg/mL]	MIC (Pseudomonas aeruginosa [9]) [µg/mL]	MIC (Pseudomonas aeruginosa [11]) [µg/mL]	MIC (Pseudomonas aeruginosa [12]) [µg/mL]	MIC (Pseudomonas aeruginosa [13]) [µg/mL]	MIC (Pseudomonas aeruginosa [14]) [µg/mL]	MIC (Pseudomonas aeruginosa [15]) [µg/mL]	MIC (Pseudomonas aeruginosa [16]) [µg/mL]	MIC (Pseudomonas aeruginosa [17]) [µg/mL]	MIC (Pseudomonas aeruginosa [19]) [µg/mL]	MIC (Pseudomonas aeruginosa [20]) [µg/mL]	MIC (Pseudomonas aeruginosa [21]) [µg/mL]	MIC (Pseudomonas aeruginosa [22]) [µg/mL]	MIC (Pseudomonas aeruginosa [23]) [µg/mL]	further results
C[C@@H](O)[C@H]1C(=O)N2C(C(=O)O)=C(SCCNC=N)C[C@H]12 [IMIPENEM ANHYDROUS]	0.5 (≈ 1.67 µM)	0.75 (≈ 2.51 µM)	0.5 (≈ 1.67 µM)	0.25 (≈ 0.835 µM)	0.19 (≈ 0.635 µM)	0.5 (≈ 1.67 µM)	0.75 (≈ 2.51 µM)	0.38 (≈ 1.27 µM)	0.38 (≈ 1.27 µM)	0.5 (≈ 1.67 µM)	0.38 (≈ 1.27 µM)	0.25 (≈ 0.835 µM)	0.25 (≈ 0.835 µM)	0.125 (≈ 0.418 µM)	0.5 (≈ 1.67 µM)	0.38 (≈ 1.27 µM)	0.5 (≈ 1.67 µM)	0.125 (≈ 0.418 µM)	0.5 (≈ 1.67 µM)	0.38 (≈ 1.27 µM)	MIC (Pseudomonas aeruginosa [8]): 0.25 µg/mL (≈ 0.835 µM); MIC (Pseudomonas aeruginosa [10]): 0.5 µg/mL (≈ 1.67 µM); MIC (Pseudomonas aeruginosa [18]): 0.38 µg/mL (≈ 1.27 µM); MIC (Pseudomonas aeruginosa [24]): 0.5 µg/mL (≈ 1.67 µM); MIC (Pseudomonas aeruginosa [25]): 0.5 µg/mL (≈ 1.67 µM); MIC (Pseudomonas aeruginosa [26]): 0.25 µg/mL (≈ 0.835 µM); MIC (Pseudomonas aeruginosa [27]): 1 µg/mL (≈ 3.34 µM); MIC (Pseudomonas aeruginosa [28]): 0.38 µg/mL (≈ 1.27 µM); MIC (Pseudomonas aeruginosa [29]): 0.5 µg/mL (≈ 1.67 µM); MIC (Pseudomonas aeruginosa [30]): 0.5 µg/mL (≈ 1.67 µM); MIC (Pseudomonas aeruginosa [31]): 1 µg/mL (≈ 3.34 µM); MIC (Pseudomonas aeruginosa [32]): 0.38 µg/mL (≈ 1.27 µM); MIC (Pseudomonas aeruginosa [33]): 0.25 µg/mL (≈ 0.835 µM)
C[C@@H](O)[C@H]1C(=O)N2C(C(=O)O)=C(S[C@@H]3CN[C@H](C(=O)N(C)C)C3)[C@H](C)[C@H]12 [MEROPENEM]	0.38 (≈ 0.991 µM)	0.047 (≈ 0.123 µM)	0.125 (≈ 0.326 µM)	0.064 (≈ 0.167 µM)	0.064 (≈ 0.167 µM)	0.125 (≈ 0.326 µM)	0.125 (≈ 0.326 µM)	0.125 (≈ 0.326 µM)	0.125 (≈ 0.326 µM)	0.094 (≈ 0.245 µM)	0.125 (≈ 0.326 µM)	0.19 (≈ 0.495 µM)	0.125 (≈ 0.326 µM)	0.094 (≈ 0.245 µM)	0.094 (≈ 0.245 µM)	0.125 (≈ 0.326 µM)	0.19 (≈ 0.495 µM)	0.125 (≈ 0.326 µM)	0.094 (≈ 0.245 µM)	0.125 (≈ 0.326 µM)	MIC (Pseudomonas aeruginosa [24]): 0.5 µg/mL (≈ 1.3 µM); MIC (Pseudomonas aeruginosa [25]): 0.25 µg/mL (≈ 0.652 µM); MIC (Pseudomonas aeruginosa [26]): 0.125 µg/mL (≈ 0.326 µM); MIC (Pseudomonas aeruginosa [27]): 0.25 µg/mL (≈ 0.652 µM); MIC (Pseudomonas aeruginosa [28]): 0.094 µg/mL (≈ 0.245 µM); MIC (Pseudomonas aeruginosa [29]): 0.125 µg/mL (≈ 0.326 µM); MIC (Pseudomonas aeruginosa [30]): 0.125 µg/mL (≈ 0.326 µM); MIC (Pseudomonas aeruginosa [31]): 0.047 µg/mL (≈ 0.123 µM); MIC (Pseudomonas aeruginosa [32]): 0.125 µg/mL (≈ 0.326 µM); MIC (Pseudomonas aeruginosa [34]): 0.125 µg/mL (≈ 0.326 µM); MIC (Pseudomonas aeruginosa [33]): 0.094 µg/mL (≈ 0.245 µM)
